Source: ChEMBL document CHEMBL1125378, “alpha-Methyl polyamines: metabolically stable spermidine and spermine mimics capable of supporting growth in cells depleted of polyamines” (J Med Chem, 1992)

Tests used:
[1] = Retention time was determined; type: ADME
SV3T3 [2] = test: Compound level in 96 hr DFMO (5 mM)-treated SV3T3 cells after exposure to 25 uM 1,12-dimethylspermine; type: functional, cell-based; details: Mus musculus
SV3T3 [3] = test: Compound level in 72 hr DFMO (5 mM)-treated SV3T3 cells after exposure to 1 uM 1,12-dimethylspermine; details: Mus musculus
HT-29 [4] = test: Compound level in 72 hr DFMO (5 mM)-treated HT-29 cells after exposure to 10 uM 1,12-dimethylspermine; type: functional, cell-based; details: Homo sapiens, in the assay text read “120 hr” for “72 hr”
Summary of the method: (§1)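 HT29 experiment B: 5 mM DFMO for 120 h before addition and throughout a further 96 h; refed at 96 h. Cells without DFMO cultured 96 h in total. Polyamines measured as nmol/mg protein (detection limit 0.2). SD from at least four separate experiments.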

L1210 [5] = test: Compound level in 72 hr DFMO (5 mM)-treated L1210 cells after exposure to 10 uM 1,12-dimethylspermine; type: functional, cell-based; details: Mus musculus
Summary of the method: (§2)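 L1210 cells held in 5 mM DFMO for 72 h before polyamine addition and through a further 72 h, refed at 72 h; controls without DFMO cultured 72 h in total. Intracellular polyamines reported as nmol/mg protein (detection limit 0.2). Mean ± SD from at least four separate experiments.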

SV3T3 [6] = test: Compound level in 96 hr DFMO (5 mM)-treated SV3T3 cells after exposure to 10 uM 1,12-dimethylspermine; type: functional, cell-based; details: Mus musculus
HT-29 [7] = test: Compound level in 72 hr DFMO (5 mM)-treated HT-29 cells after exposure to 25 uM 1,12-dimethylspermine; type: functional, cell-based; details: Homo sapiens, in the assay text read “120 hr” for “72 hr”; summary of the method: as §1
SV3T3 [8] = test: Compound level in 72 hr DFMO (5 mM)-treated SV3T3 cells after exposure to 25 uM 1-methylspermidine; type: functional, cell-based; details: Mus musculus
Summary of the method: (§3)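 SV-3T3 fibroblasts (experiment A) held in 5 mM DFMO for 72 h before polyamine addition and throughout a further 72 h. Intracellular polyamines expressed as nmol/mg protein (detection limit 0.05). SD from at least four separate experiments, or duplicate where no SD is given.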

SV3T3 [9] = test: Compound level in 72 h DFMO (5 mM)-treated SV3T3 cells after exposure to 10 uM 1-methylspermidine; type: functional, cell-based; details: Mus musculus; summary of the method: as §3
SV3T3 [10] = test: Compound level in 72 hr DFMO (5 mM)-treated SV3T3 cells after exposure to 1 uM 1-methylspermidine; type: functional, cell-based; details: Mus musculus; summary of the method: as §3
SV3T3 [11] = test: Compound level in 72 hr DFMO (5 mM)-treated SV3T3 cells after exposure to 25 uM 1-methylspermine; type: functional, cell-based; details: Mus musculus; summary of the method: as §3
SV3T3 [12] = test: Compound level in 72 hr DFMO (5 mM)-treated SV3T3 cells after exposure to 1 uM 1-methylspermine; type: functional, cell-based; details: Mus musculus; summary of the method: as §3
L1210 [13] = test: Compound level in 72 hr DFMO (5 mM)-treated L1210 cells after exposure to 10 uM 1-methylspermidine; type: functional, cell-based; details: Mus musculus; summary of the method: as §2
HT-29 [14] = test: Compound level in 72 hr DFMO (5 mM)-treated HT-29 cells after exposure to 25 uM 1-methylspermidine; type: functional, cell-based; details: Homo sapiens
Summary of the method: (§4)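 HT29 cells pretreated with 5 mM DFMO for 120 h, then polyamine added and culture continued with DFMO for 72 h (experiment A); refed at 96 h. Cellular polyamine content given as nmol/mg protein (detection limit 0.2). SD from at least four separate experiments.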

SV3T3 [15] = test: Compound level in 72 hr DFMO (5 mM)-treated SV3T3 cells after exposure to 10 uM 1-methylspermine; type: functional, cell-based; details: Mus musculus; summary of the method: as §3
HT-29 [16] = test: Compound level in 72 hr DFMO (5 mM)-treated HT-29 cells after exposure to 10 uM 1-methylspermine; type: functional, cell-based; details: Homo sapiens; summary of the method: as §4
HT-29 [17] = test: Compound level in 72 hr DFMO (5 mM)-treated HT-29 cells after exposure to 10 uM 1-methylspermidine; type: functional, cell-based; details: Homo sapiens; summary of the method: as §4
L1210 [18] = test: Compound level in 72 hr DFMO (5 mM)-treated L1210 cells after exposure to 10 uM 1-methylspermine; type: functional, cell-based; details: Mus musculus; summary of the method: as §2
HT-29 [19] = test: Compound level in 72 hr DFMO (5 mM)-treated HT-29 cells after exposure to 25 uM 1-methylspermine; type: functional, cell-based; details: Homo sapiens; summary of the method: as §4

tR [1] [min]	Structure (SMILES)	Level (nM (mg of protein)-1) (SV3T3 [2])	Level (nM (mg of protein)-1) (SV3T3 [3])	Level (nM (mg of protein)-1) (HT-29 [4])	Level (nM (mg of protein)-1) (L1210 [5])	Level (nM (mg of protein)-1) (SV3T3 [6])	Level (nM (mg of protein)-1) (HT-29 [7])	Level (nM (mg of protein)-1) (SV3T3 [8])	Level (nM (mg of protein)-1) (SV3T3 [9])	Level (nM (mg of protein)-1) (SV3T3 [10])	Level (nM (mg of protein)-1) (SV3T3 [11])	Level (nM (mg of protein)-1) (SV3T3 [12])	Level (nM (mg of protein)-1) (L1210 [13])	Level (nM (mg of protein)-1) (HT-29 [14])	Level (nM (mg of protein)-1) (SV3T3 [15])	Level (nM (mg of protein)-1) (HT-29 [16])	Level (nM (mg of protein)-1) (HT-29 [17])	Level (nM (mg of protein)-1) (L1210 [18])	Level (nM (mg of protein)-1) (HT-29 [19])
40.9	CC(N)CCNCCCCNCCC(C)N (configuration not stated)	24.8	4.2	18.2	61.9	29.4	17.3												
34.5	CC(N)CCNCCCCN (configuration not stated)					1.2		31.2	26.8	11.8	0.4	0.6	67.2	16.8	2.7	0.2	13.3		
40.5	CC(N)CCNCCCCNCCCN (configuration not stated)							4.4	4.2	2.4	33.1	11.8	7.8	8.6	33.7	21.3	7.8	63.4	24.2
